Reference: ChEMBL document CHEMBL1124531, “Intercalating agents with covalent bond forming capability. A novel type of potential anticancer agents. 2. Derivatives of chrysophanol and emodin” (1989)

Columns and labels:
L1210 = assay: Inhibitory activity against murine L1210 leukemic cell growth; assay type: functional; details: Mus musculus, read-out: ID50 (the source's name)
Nucleic Acid [1] = assay: Ratio for human acute promyelocytic leukemia cells(HL-60) cell growth inhibition and [3H]TdR incorporation into DNA in HL-60 cells; assay type: functional, cell-based
Nucleic Acid [2] = assay: Inhibitory activity against [3H]TdR incorporation into DNA in HL-60 cells during the initial 30-min period.; assay type: functional, cell-based; details: Homo sapiens
Outline: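 HL-60 cells (2.5 × 10^6/mL) preincubated 15 min with compound at four to six concentrations in 0.2% DMSO, then pulsed with [3H-methyl]TdR (1 μCi, 0.15 nmol/mL) for 30 min; radioactivity in isolated DNA fraction counted; compound-free DMSO control as reference.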

HL-60 = assay: Inhibitory activity against human acute promyelocytic leukemia cells(HL-60) cell growth on 72 hr of exposure of the compound.; assay type: functional; details: HL-60, 72 h, read-out: ID50 (the source's name)

Compound	IC50 (L1210)	IC50 (HL-60)	Ratio (Nucleic Acid [1])	ID50 (Nucleic Acid [2])
COc1cccc2c1C(=O)c1c(OC)cc(CN(CCCl)CCCl)cc1C2=O	13 µM	1.8 µM	7.8	14 µM
COc1cc(O)c2c(c1)C(=O)c1cc(CNCCCl)cc(O)c1C2=O	18 µM	9.2 µM	23.9	220 µM
O=C1c2cccc(O)c2C(=O)c2c(O)cc(CNCCCl)cc21	7.1 µM	7.5 µM	5.2	39 µM
CCNCc1cc(O)c2c(c1)C(=O)c1cccc(O)c1C2=O	0.77 µM	8.7 µM	2.1	18 µM
CCNCc1cc(OC)c2c(c1)C(=O)c1cc(OC)cc(OC)c1C2=O	9.8 µM	17 µM	0.76	13 µM
COc1cc(O)c2c(c1)C(=O)c1cc(C(Br)Br)cc(OC)c1C2=O	0.001 µM	0.097 µM	237	23 µM
CCNCc1cc(OC)c2c(c1)C(=O)c1cccc(OC)c1C2=O	1.2 µM	48 µM	0.6	29 µM
O=C1c2cccc(O)c2C(=O)c2c(O)cc(Cn3ccnc3)cc21	7.4 µM	4.8 µM	9	43 µM
COc1cc(OC)c2c(c1)C(=O)c1cc(CNCCCl)cc(OC)c1C2=O	32 µM	5.8 µM	3.1	18 µM
CCN(CC)Cc1cc(O)c2c(c1)C(=O)c1cccc(O)c1C2=O	2.8 µM	1.8 µM	7.8	14 µM
CCN(CC)Cc1cc(OC)c2c(c1)C(=O)c1cccc(OC)c1C2=O	130 µM	30 µM	6.3	19 µM
COc1cc(O)c2c(c1)C(=O)c1cc(CNCCO)cc(O)c1C2=O	0.5 µM	1.6 µM	7.5	12 µM
COc1cc(O)c2c(c1)C(=O)c1cc(CN(CCO)CCO)cc(O)c1C2=O	14 µM	6.6 µM	5.2	45 µM
COc1cc(O)c2c(c1)C(=O)c1cc(CN(CCCl)CCCl)cc(O)c1C2=O	–	0.61 µM	19.7	12 µM
COc1cc(OC)c2c(c1)C(=O)c1cc(C)cc(OC)c1C2=O	100 µM	49 µM	0.43	21 µM
COc1cc(OC)c2c(c1)C(=O)c1cc(CN(CCCl)CCCl)cc(OC)c1C2=O	2.7 µM	2 µM	4.5	8.9 µM
O=C1c2cccc(O)c2C(=O)c2c(O)cc(CN(CCO)CCO)cc21	5.9 µM	3.3 µM	4.2	14 µM
O=C1c2cccc(O)c2C(=O)c2c(O)cc(CN(CCCl)CCCl)cc21	–	0.18 µM	383	69 µM
COc1cc(O)c2c(c1)C(=O)c1cc(C(Br)Br)cc(O)c1C2=O	0.001 µM	0.19 µM	579	110 µM
COc1cccc2c1C(=O)c1c(OC)cc(CN(CCO)CCO)cc1C2=O	> 50 µM	490 µM	0.03	14 µM
COc1cc(CN(CCCl)CCCl)cc2c1C(=O)c1c(O)cccc1C2=O	–	0.39 µM	38.5	15 µM
O=C1c2cccc(O)c2C(=O)c2c(O)cc(CBr)cc21	8.6 µM	7.1 µM	2.3	16 µM
COc1cccc2c1C(=O)c1c(OC)cc(CNCCCl)cc1C2=O	26 µM	86 µM	0.22	19 µM
COc1cc(O)c2c(c1)C(=O)c1cc(CN(CCCl)CCCl)cc(OC)c1C2=O	3.3 µM	0.52 µM	10.4	5.4 µM
CCN(CC)Cc1cc(O)c2c(c1)C(=O)c1cc(OC)cc(O)c1C2=O	1.2 µM	3.4 µM	10.3	35 µM

More lines, main results first:

IC50 (L1210)	IC50 (HL-60)	Compound	Ratio (Nucleic Acid [1])	ID50 (Nucleic Acid [2])
28 µM	–	COc1cccc2c1C(=O)c1c(OC)cc(C)cc1C2=O	1.9	19 µM
9.2 µM	4.4 µM	COc1cccc2c1C(=O)c1c(OC)cc(CBr)cc1C2=O	2.5	11 µM
59 µM	25 µM	COc1cc(O)c2c(c1)C(=O)c1cc(CBr)cc(O)c1C2=O	13.6	340 µM
8.5 µM	11 µM	NCc1cc(O)c2c(c1)C(=O)c1cccc(O)c1C2=O	2.3	25 µM
41 µM	6 µM	COc1cc(OC)c2c(c1)C(=O)c1cc(C(Br)Br)cc(OC)c1C2=O	9.7	58 µM
4 µM	2.8 µM	O=C1c2cccc(O)c2C(=O)c2c(O)cc(CN3CCCCC3)cc21	22.5	63 µM
27 µM	27 µM	CC(C)NC(=O)OCCN(CCOC(=O)NC(C)C)Cc1cc(O)c2c(c1)C(=O)c1cccc(O)c1C2=O	0.63	17 µM
4.6 µM	4.1 µM	CCCCNCc1cc(O)c2c(c1)C(=O)c1cccc(O)c1C2=O	6.1	25 µM
4.2e-05 µM	0.06 µM	COc1cc(C(Br)Br)cc2c1C(=O)c1c(O)cccc1C2=O	217	13 µM
1.6 µM	2.1 µM	O=C1c2cccc(O)c2C(=O)c2c(O)cc(CN3CCCC3)cc21	4.8	10 µM
89 µM	12 µM	CNC(=O)OCCN(CCOC(=O)NC)Cc1cc(OC)c2c(c1)C(=O)c1cccc(O)c1C2=O	1	12 µM
> 27 µM	100 µM	COc1cc(OC)c2c(c1)C(=O)c1cc(CN(CCO)CCO)cc(OC)c1C2=O	0.17	17 µM
> 18 µM	210 µM	CNC(=O)OCCN(CCOC(=O)NC)Cc1cc(O)c2c(c1)C(=O)c1cccc(O)c1C2=O	0.13	28 µM
17 µM	110 µM	COc1cc(OC)c2c(c1)C(=O)c1cc(CNCCO)cc(OC)c1C2=O	0.24	26 µM
12 µM	5.2 µM	CCN(CC)Cc1cc(OC)c2c(c1)C(=O)c1cccc(O)c1C2=O	2.7	14 µM
0.44 µM	2.5 µM	O=C1c2cccc(O)c2C(=O)c2c(O)cc(C(Br)Br)cc21	15.6	39 µM
6.9 µM	6.7 µM	CCN(CC)Cc1cc(OC)c2c(c1)C(=O)c1cc(OC)cc(O)c1C2=O	26.9	180 µM
8.8 µM	7.1 µM	COc1cc(CBr)cc2c1C(=O)c1c(O)cccc1C2=O	1.7	12 µM
0.89 µM	2.1 µM	COc1cccc2c1C(=O)c1c(OC)cc(C(Br)Br)cc1C2=O	4.3	9 µM
0.67 µM	3.2 µM	O=C1c2cccc(O)c2C(=O)c2c(O)cc(CNCCCO)cc21	5	16 µM
8.8 µM	> 500 µM	COc1cc(O)c2c(c1)C(=O)c1cc(CN(CCO)CCO)cc(OC)c1C2=O	0.02	9.6 µM
> 24 µM	21 µM	COc1cc(CN(CCO)CCO)cc2c1C(=O)c1c(O)cccc1C2=O	4.2	89 µM
0.16 µM	–	O=C1c2cccc(O)c2C(=O)c2c(O)cc(CNCCO)cc21	17.4	15 µM
6.9 µM	7.9 µM	CCN(CC)Cc1cc(OC)c2c(c1)C(=O)c1cc(OC)cc(OC)c1C2=O	0.53	4.2 µM
0.068 µM	1.7 µM	COc1cc(O)c2c(c1)C(=O)c1cc(CBr)cc(OC)c1C2=O	41	70 µM
0.68 µM	84 µM	COc1cc(OC)c2c(c1)C(=O)c1cc(CBr)cc(OC)c1C2=O	0.14	12 µM
0.72 µM	2.1 µM	CCNCc1cc(O)c2c(c1)C(=O)c1cc(OC)cc(O)c1C2=O	6.2	13 µM
140 µM	55 µM	COc1cccc2c1C(=O)c1c(OC)cc(CNCCO)cc1C2=O	0.84	46 µM
2.2 µM	2.7 µM	CN(C)Cc1cc(O)c2c(c1)C(=O)c1cccc(O)c1C2=O	3.3	9.3 µM
72 µM	9.5 µM	CNC(=O)OCCN(CCOC(=O)NC)Cc1cc(OC)c2c(c1)C(=O)c1cccc(OC)c1C2=O	0.99	9.4 µM
